From ChEMBL document CHEMBL4396973, “Design and development of a series of borocycles as selective, covalent kallikrein 5 inhibitors” (Bioorg Med Chem Lett, 2019) come the findings set out here.

The IC50 is the concentration that inhibits the measured activity by half. Usually pKa stands for the pH at which an ionisable group is half protonated. Low readings indicate a stronger acid or weaker base, high ones a weaker acid or stronger base.

One series concerns the target Kallikrein-1 (Homo sapiens, UniProt P06870). The series is described as follows: Inhibition of human recombinant N-terminal His-tagged and enterokinase cleavage site-fused KLK1 (19 to 262 residues) expressed in baculovirus infected Sf9 insect cells using R110 labelled GSK3162232A as substrate measured at 30 secs interval for 5 mins by FLINT assay.
For series [1], the target named is T1, Kallikrein-5 (Homo sapiens, UniProt Q9Y337).
T1 sequence (Q9Y337 whole entry): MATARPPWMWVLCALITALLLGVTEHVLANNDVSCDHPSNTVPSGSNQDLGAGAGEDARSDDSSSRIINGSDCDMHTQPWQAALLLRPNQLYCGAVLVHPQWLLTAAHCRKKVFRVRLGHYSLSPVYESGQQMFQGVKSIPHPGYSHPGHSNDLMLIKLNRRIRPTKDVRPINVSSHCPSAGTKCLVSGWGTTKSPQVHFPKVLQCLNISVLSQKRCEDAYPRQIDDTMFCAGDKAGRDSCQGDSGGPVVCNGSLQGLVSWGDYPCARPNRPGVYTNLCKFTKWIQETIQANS
Briefly: Inhibition of human recombinant 6His-Q-FLAG-tagged KLK5 expressed in baculovirus infected Sf9 insect cells using (Tos-Gly-Pro-Arg)2[R110].2TFA as substrate measured at 30 secs interval for 5 mins by FLINT assay. In outline: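 Standard KLK5 assay format. Its theoretical tight-binding limit corresponds to pIC50 8.4.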

Series [2] deals with T2, Suppressor of tumorigenicity 14 protein (Homo sapiens, UniProt Q9Y5Y6).
T2 sequence (Q9Y5Y6 whole entry): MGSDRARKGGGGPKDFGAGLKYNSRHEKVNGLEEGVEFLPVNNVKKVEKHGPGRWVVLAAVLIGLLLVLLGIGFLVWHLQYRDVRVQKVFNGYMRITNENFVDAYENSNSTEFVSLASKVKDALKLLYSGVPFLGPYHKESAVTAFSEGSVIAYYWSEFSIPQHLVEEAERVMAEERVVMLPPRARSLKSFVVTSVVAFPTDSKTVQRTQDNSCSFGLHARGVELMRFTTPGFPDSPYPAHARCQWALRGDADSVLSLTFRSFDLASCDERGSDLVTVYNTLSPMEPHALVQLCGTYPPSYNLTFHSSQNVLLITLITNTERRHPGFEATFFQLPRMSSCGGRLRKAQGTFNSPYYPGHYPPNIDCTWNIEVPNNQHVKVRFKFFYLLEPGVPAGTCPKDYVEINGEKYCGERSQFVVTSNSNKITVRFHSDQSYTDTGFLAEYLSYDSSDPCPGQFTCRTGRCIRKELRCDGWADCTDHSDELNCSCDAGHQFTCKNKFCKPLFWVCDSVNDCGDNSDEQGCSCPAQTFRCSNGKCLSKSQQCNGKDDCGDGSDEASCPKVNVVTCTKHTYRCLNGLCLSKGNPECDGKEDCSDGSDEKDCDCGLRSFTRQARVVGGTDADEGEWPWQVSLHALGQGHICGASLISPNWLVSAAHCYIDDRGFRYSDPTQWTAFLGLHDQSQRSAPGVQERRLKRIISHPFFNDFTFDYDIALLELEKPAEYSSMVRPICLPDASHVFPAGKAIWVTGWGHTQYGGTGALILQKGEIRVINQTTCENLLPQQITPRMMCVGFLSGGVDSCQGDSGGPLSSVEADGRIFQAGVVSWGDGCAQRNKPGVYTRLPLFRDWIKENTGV
The series is described as follows: Inhibition of recombinant human N-terminal Met and 6-His-tagged matriptase (G596 to V855 residues) expressed in Escherichia coli using Boc-QAR-AMC as substrate incubated for 40 mins by FLINT assay.

Another series addresses Prothrombin (Homo sapiens, UniProt P00734). Briefly: Inhibition of human recombinant C-terminal 10-His-tagged thrombin (M1 to E622 residues) expressed in mouse NS0 cells using BOC-VPR-AMC as substrate incubated for 40 mins by FLINT assay.
The target of series [3] is T1, Kallikrein-5. Briefly: Inhibition of human recombinant 6His-Q-FLAG-tagged KLK5 expressed in baculovirus infected Sf9 insect cells using (Tos-Gly-Pro-Arg)2[R110].2TFA as substrate measured at 30 secs interval for 5 mins using 1 x 10'10M enzyme by FLINT assay.
Series [4] addresses Urokinase-type plasminogen activator (Homo sapiens, UniProt P00749). The series is described as follows: Inhibition of recombinant human C-terminal 10-His-tagged urokinase (M1 to L431 residues) expressed in mouse NS0 cells using Z-GGR-AMC as substrate incubated for 40 mins by FLINT assay.
The next series has as its target Coagulation factor X (Homo sapiens, UniProt P00742). The series is described as follows: Inhibition of recombinant human C-terminal 10-His-tagged factor Xa (L24 to K488 residues) expressed in baculovirus infected Sf21 insect cells using Mca-RPKPVE-Nval-WRK(Dnp)-NH2 as substrate incubated for 40 mins by FLINT assay.
Another series concerns the target T3, Kallikrein-8 (Homo sapiens, UniProt O60259).
T3 sequence (O60259 whole entry): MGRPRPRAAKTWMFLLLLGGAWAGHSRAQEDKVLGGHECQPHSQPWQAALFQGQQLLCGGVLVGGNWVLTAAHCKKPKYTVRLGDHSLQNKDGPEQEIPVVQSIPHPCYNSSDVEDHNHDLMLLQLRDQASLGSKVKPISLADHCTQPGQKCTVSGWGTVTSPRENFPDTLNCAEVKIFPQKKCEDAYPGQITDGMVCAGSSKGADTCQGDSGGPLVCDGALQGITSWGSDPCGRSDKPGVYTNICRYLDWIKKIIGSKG
Briefly: Inhibition of recombinant human C-terminal 10-His-tagged KLK8 (Gln29 to Gly260 residues) expressed in mouse NS0 cells using BOC-VPR-AMC as substrate incubated for 40 mins by FLINT assay.

In a further series the target is Plasma kallikrein (Homo sapiens, UniProt P03952). The series is described as follows: Inhibition of human C-terminal 6-His-tagged KLKB1 (G20-A638 residues) expressed in mouse NS0 cells using PFR-AMC as substrate incubated for 40 mins by FLINT assay.
In another series the target is T4, Kallikrein-14 (Homo sapiens, UniProt Q9P0G3).
T4 sequence (Q9P0G3 whole entry): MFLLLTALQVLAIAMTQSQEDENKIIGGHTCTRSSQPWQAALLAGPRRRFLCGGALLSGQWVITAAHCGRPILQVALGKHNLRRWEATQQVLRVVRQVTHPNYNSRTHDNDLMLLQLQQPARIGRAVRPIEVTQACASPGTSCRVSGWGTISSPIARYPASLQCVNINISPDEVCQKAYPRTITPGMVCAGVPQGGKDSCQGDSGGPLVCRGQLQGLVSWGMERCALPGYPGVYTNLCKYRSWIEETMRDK
Briefly: Inhibition of recombinant human C-terminal 10-His-tagged KLK14 (Q19 to M248 residues) expressed in mouse NS0 cells using BOC-VPR-AMC as substrate incubated for 40 mins by FLINT assay.

The target in the next series is T5, Neutrophil elastase (Homo sapiens, UniProt P08246).
T5 sequence (P08246 whole entry): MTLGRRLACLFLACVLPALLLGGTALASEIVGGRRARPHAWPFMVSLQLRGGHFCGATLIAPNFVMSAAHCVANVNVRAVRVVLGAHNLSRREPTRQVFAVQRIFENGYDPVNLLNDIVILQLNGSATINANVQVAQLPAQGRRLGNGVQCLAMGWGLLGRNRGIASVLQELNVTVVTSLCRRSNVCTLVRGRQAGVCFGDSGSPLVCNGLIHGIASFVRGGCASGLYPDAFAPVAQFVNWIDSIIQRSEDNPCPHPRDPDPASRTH
The series is described as follows: Inhibition of human neutrophil elastase using MeOSuc-AAPV-AMC as substrate incubated for 40 mins by FLINT assay.

The nature of series [5]: Dissociation constant, borocycle pKa of the compound. It is filed as physicochemical.
In another series the target is Kallikrein-7 (Homo sapiens, UniProt P49862). The series is described as follows: Inhibition of recombinant human C-terminal 10-His-tagged KLK7 (Glu23 to His252 residues) expressed in mouse NS0 cells using 5-FAM-E-A-L-Y-L-V-S-G-C(5-TAMRA) as substrate incubated for 40 mins by FLINT assay.
The species entered for a further series is Homo sapiens. The series is described as follows: Selectivity ratio of IC50 for human C-terminal 6-His-tagged KLKB1 (G20 to A638 residues) expressed in mouse NS0 cells to IC50 for human recombinant 6His-Q-FLAG-tagged KLK5 expressed in baculovirus infected Sf9 insect cells.

With `N=C(N)c1ccc(CNc2cccc3c2B(O)OC3)cc1`, the IC50 on Kallikrein-1 is 7.94 µM; on Kallikrein-5 [1], 200 µM.

Take `N=C(N)c1ccc(OCc2ccc3c(c2)B(O)OC3)cc1`: the figures for the IC50 at Kallikrein-1 and on Kallikrein-5 [1] were 10 µM and 6.31 µM, respectively.

`N=C(N)c1ccc(COc2ccc3c(c2)COB3O)cc1`: the IC50 at Kallikrein-1 is 158 µM; on Kallikrein-5 [1], 6.31 µM.

In the case of `N=C(N)c1ccc(COc2ccc3c(c2)B(O)OC3)cc1`, the half-maximal inhibitory concentration (IC50) on Kallikrein-1 and at Kallikrein-5 [1] was 39.8 µM throughout.

In the case of `N=C(N)c1ccc(COc2cccc3c2B(O)OC3)cc1`, the IC50 at Kallikrein-1 is 501 µM; on Kallikrein-5 [1], 31.6 µM.

As for `N=C(N)c1cccc(COc2ccc3c(c2)B(O)OC3)c1`, the results for the concentration for half-maximal inhibition (IC50) at Kallikrein-1 and at Kallikrein-5 [1] were 158 µM and 12.6 µM, respectively.

With `N=C(N)c1ccc(Oc2ccc3c(c2)B(O)OC3)cc1`, the figures for the half-maximal inhibitory concentration (IC50) on Kallikrein-1 and on Kallikrein-5 [1] were 25.1 µM and 50.1 µM, respectively.

Take `N=C(N)c1ccc(C2CCCB(O)O2)cc1` (racemic): the figures for the IC50 at Kallikrein-1 and on Kallikrein-5 [1] were 63.1 µM and 39.8 µM, respectively.

As for `N=C(N)c1ccc(C2Cc3ccc(C(F)(F)F)cc3B(O)O2)cc1OCc1cccnc1` (racemic), the IC50 is 0.398 µM on Kallikrein-1; 2 µM in series [2]; 3.98 µM on Prothrombin; 0.000501 µM on Kallikrein-5 [3]; 12.6 µM in series [4]; 1.58 µM at Coagulation factor X. Moreover, the IC50 was 0.0251 µM at Kallikrein-8; 0.01 µM against Plasma kallikrein; 0.126 µM at Kallikrein-14; greater than 100 µM against Neutrophil elastase; 39.8 µM on Kallikrein-7. In series [5], the pKa was 4.54.

In the case of `N=C(N)c1ccc(C2Cc3cc(Cl)c(F)cc3B(O)O2)cc1OCc1cccnc1` (racemic), the half-inhibitory concentration (IC50) was 3.98 to 6.31 µM at Kallikrein-1; 15.8 µM in [2]; 2 µM at Prothrombin; 0.00126 µM on Kallikrein-5 [3]; 79.4 µM in series [4]; 5.01 µM at Coagulation factor X. Further, the half-inhibitory concentration (IC50) at Kallikrein-8 was 0.251 µM; against Plasma kallikrein, 0.2 µM; on Kallikrein-14 it was 0.2 µM; at Neutrophil elastase, 1.26 µM; at Kallikrein-7 it was greater than 100 µM. In [5], this compound returned a pKa of 4.26.

For `N=C(N)c1ccc(C2Cc3ccc(F)cc3B(O)O2)cc1OCc1cccnc1` (racemic), the IC50 at Kallikrein-1 is 3.98 µM; in [2] it was 10 µM; on Prothrombin, 10 µM; on Kallikrein-5 [3], 0.00794 µM; in series [4], greater than 100 µM; at Coagulation factor X, 63.1 µM. In addition, the half-inhibitory concentration (IC50) at Kallikrein-8 is 0.316 µM; against Plasma kallikrein, 0.0794 µM; on Kallikrein-14 it was 0.316 µM; at Kallikrein-5 [1], 0.00631 µM; on Neutrophil elastase it was 31.6 µM; at Kallikrein-7, greater than 100 µM. In addition, in the series filed under Homo sapiens, the Ratio IC50 is 10. In series [5], this compound had a pKa of 4.66.

With `N=C(N)c1ccc(C2OB(O)c3ccccc32)cc1` (racemic), the IC50 was 79.4 µM on Kallikrein-1 and 398 µM at Kallikrein-5 [1].

Consider `N=C(N)c1ccc(C2Cc3ccccc3B(O)O2)cc1OCc1cccc(Cl)c1` (racemic), for which the half-maximal inhibitory concentration (IC50) was 1.58 µM on Kallikrein-1; 0.0126 µM in series [2]; 0.398 µM on Prothrombin; 0.00501 µM on Kallikrein-5 [3]; 0.0631 µM in [4]; 2 µM on Coagulation factor X. Further, the IC50 on Kallikrein-8 is 0.1 µM; against Plasma kallikrein it was 0.00501 µM; on Kallikrein-14, 0.251 µM; at Kallikrein-5 [1], 0.00794 µM; against Neutrophil elastase, 15.8 µM; at Kallikrein-7, 39.8 µM. In the series filed under Homo sapiens, the Ratio IC50 came to 10.

Take `N=C(N)c1ccc(C2Cc3ccccc3B(O)O2)cc1OCc1ccccc1Cl` (racemic): the concentration for half-maximal inhibition (IC50) is 0.631 µM on Kallikrein-1; 7.94 µM in [2]; 3.16 µM on Prothrombin; 0.00794 µM on Kallikrein-5 [3]; 50.1 µM in series [4]; 10 µM on Coagulation factor X. Moreover, the half-inhibitory concentration (IC50) at Kallikrein-8 was 0.251 µM; on Plasma kallikrein, 0.0501 µM; on Kallikrein-14, 1.58 µM; at Kallikrein-5 [1], 0.01 µM; against Neutrophil elastase, 6.31 µM; on Kallikrein-7, 39.8 µM. Moreover, the Ratio IC50 in the series filed under Homo sapiens was found to be 10.

As to `N=C(N)c1ccc(CC2OB(O)c3cc(F)ccc32)cc1OCc1cccnc1` (racemic), the half-inhibitory concentration (IC50) is 0.316 to 3.98 µM at Kallikrein-1; 63.1 µM in series [2]; 2 µM at Prothrombin; 0.00158 µM at Kallikrein-5 [3]; 79.4 µM in series [4]; 5.01 µM on Coagulation factor X. Further, the half-inhibitory concentration (IC50) on Kallikrein-8 was 7.94 µM; against Plasma kallikrein, 0.794 µM; on Kallikrein-14 it was 12.6 µM; on Kallikrein-5 [1] it was 0.0126 µM; at Neutrophil elastase it was 1.58 µM; on Kallikrein-7, greater than 100 µM. The Ratio IC50 in the series filed under Homo sapiens was 10. Besides, the pKa in series [5] was 4.77.

`N=C(N)c1cccc(C2Cc3ccccc3B(O)O2)c1` (racemic): the IC50 at Kallikrein-1 was 0.501 µM; on Kallikrein-5 [1], 3.98 µM.
